Laboratory results published in article PMC7339641 (Molecular imaging and biology, 2018).

How the values were obtained:
MDA-MB-453 cells = test: Fluorescent microscopy of peptide binding, MDA-MB-453; format: cell-based, human; settings: fixed cells, peptide 250 nM, 1 h room temperature, neutravidin-AlexaFluor488
How it was run: (§1)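 Cells fixed in 10 % formalin and dried onto slides overnight. Rehydrated in TBS, then blocked with 2 % BSA in TBS for 1 h. Biotinylated test peptide at 250 nM in 0.1 % TBST for 1 h at room temperature, then 3× washes with 0.1 % TBST. Neutravidin-AlexaFluor488 for 1 h at room temperature. Mounted in DAPI-containing medium and imaged on an inverted microscope.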

HCC-1954 cells = test: Fluorescent microscopy of peptide binding, HCC-1954; format: cell-based; settings: fixed cells, peptide 250 nM, 1 h room temperature, neutravidin-AlexaFluor488
How it was run: as §1

HER3 = settings: human, in vivo; cited from earlier work

Compound	binding by fluorescent microscopy, MDA-MB-453 (MDA-MB-453 cells)	binding by fluorescent microscopy, HCC-1954 (HCC-1954 cells)	specific accumulation measured by tumor-to-blood ratio (HER3)
CC(C)C[C@@H]1NC(=O)[C@@H](NC(=O)CNC(=O)CNC(=O)CNC(=O)CCCC[C@@H]2SC[C@@H]3NC(=O)N[C@@H]32)CSSC[C@@H](C(=O)O)NC(=O)[C@H](CO)NC(=O)[C@H](CCCNC(=N)N)NC(=O)[C@H](Cc2ccccc2)NC(=O)[C@H](CCCCN)NC(=O)[C@H]([C@@H](C)O)NC(=O)[C@@H]2CCCN2C1=O [biotinylated-HER3P1]	high binding	almost no visualization	–
^64Cu-labeled DOTA-conjugated patritumab: 64Cu-labeled DOTA conjugate of the anti-HER3 antibody patritumab	–	–	approximately 1
